# ChEMBL document CHEMBL1158464, “Structure-activity relationships and cancer-cell selective toxicity of novel inhibitors of glioma-associated oncogene homologue 1 (Gli1) mediated transcription” (J Med Chem, 2009)
# The source made the active and inactive calls. The calls are words filed in the database; no cut-off is given here.
# Columns and labels:
# [1] = system: BJ; experiment: Cytotoxicity against human TERT-immortalized human BJ cells at 40 uM/well after 68 hrs by alamar blue assay; format: cell-based
# Method in brief: (§1)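 Cells plated in appropriate medium 24 h before compound. A 10 mM DMSO stock was diluted in EMEM to 160 µM (4×) and added in triplicate to a final 40 µM. Incubated 68 h at 37 °C, then Alamar Blue for 4 h at 37 °C. Fluorescence read at ex 510/em 590 nm. Viability taken relative to DMSO control wells.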
# [2] = system: Daoy; experiment: Cytotoxicity against human DaOY cells at 40 uM/well after 68 hrs by alamar blue assay; format: functional, cell-based; method in brief: as §1
# [3] = molecular target: T1, Zinc finger protein GLI1 (Homo sapiens) (UniProt P08151); experiment: Inhibition of exogenously transfected human Gli1-mediated transcriptional activity in mouse C3H10T1/2 cells at 20 uM after 24 hrs by luciferase reporter gene assay; format: cell-based; conditions: C3H 10T1/2
# T1 sequence (whole entry): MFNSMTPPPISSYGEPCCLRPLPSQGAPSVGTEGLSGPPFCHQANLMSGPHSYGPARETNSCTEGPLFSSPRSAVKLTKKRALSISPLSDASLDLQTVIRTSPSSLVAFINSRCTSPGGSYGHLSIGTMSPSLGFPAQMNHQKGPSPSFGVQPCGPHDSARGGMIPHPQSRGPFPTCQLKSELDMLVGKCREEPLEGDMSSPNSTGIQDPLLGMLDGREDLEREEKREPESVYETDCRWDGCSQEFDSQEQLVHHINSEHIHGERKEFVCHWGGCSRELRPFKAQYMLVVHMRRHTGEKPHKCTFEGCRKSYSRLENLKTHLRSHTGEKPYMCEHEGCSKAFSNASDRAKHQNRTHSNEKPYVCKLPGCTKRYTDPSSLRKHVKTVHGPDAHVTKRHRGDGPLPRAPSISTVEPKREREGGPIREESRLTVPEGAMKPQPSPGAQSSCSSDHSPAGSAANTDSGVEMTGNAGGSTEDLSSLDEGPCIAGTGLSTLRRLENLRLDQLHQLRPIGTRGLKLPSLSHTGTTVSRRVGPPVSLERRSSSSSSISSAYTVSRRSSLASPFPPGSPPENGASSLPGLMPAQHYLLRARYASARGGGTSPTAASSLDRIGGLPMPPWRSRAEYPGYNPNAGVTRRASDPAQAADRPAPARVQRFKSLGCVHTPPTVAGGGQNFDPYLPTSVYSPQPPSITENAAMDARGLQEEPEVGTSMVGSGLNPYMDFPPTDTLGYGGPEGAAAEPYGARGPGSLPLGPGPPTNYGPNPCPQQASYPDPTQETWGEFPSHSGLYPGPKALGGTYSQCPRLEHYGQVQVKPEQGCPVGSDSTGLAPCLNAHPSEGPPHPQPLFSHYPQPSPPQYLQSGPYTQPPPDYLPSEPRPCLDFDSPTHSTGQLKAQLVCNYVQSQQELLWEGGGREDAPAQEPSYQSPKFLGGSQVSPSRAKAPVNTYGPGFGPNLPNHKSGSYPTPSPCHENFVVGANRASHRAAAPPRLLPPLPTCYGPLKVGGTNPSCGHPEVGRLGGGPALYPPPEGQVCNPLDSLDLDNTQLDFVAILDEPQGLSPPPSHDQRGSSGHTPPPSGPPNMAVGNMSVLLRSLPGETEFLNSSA
# Method in brief: (§2)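 They were replated 18 h later, given compound or DMSO 6 h after plating, and exposed for 24 h at 37 °C, 5% CO2. Lysate was read by dual luciferase as firefly/Renilla, triplicate, DMSO = 0%. IC50 came from curve fitting.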
# [4] = system: SJRH30; experiment: Cytotoxicity against human Rh30 cells at 40 uM/well after 68 hrs by alamar blue assay; format: functional, cell-based; method in brief: as §1
# [5] = system: LN-229; experiment: Cytotoxicity against human LN229 cells at 40 uM/well after 68 hrs by alamar blue assay; format: functional, cell-based; method in brief: as §1
# [6] = system: HepG2; experiment: Cytotoxicity against human HepG2 cells at 40 uM/well after 68 hrs by alamar blue assay; format: functional, cell-based; method in brief: as §1
# [7] = molecular target: T1, Zinc finger protein GLI1 (Homo sapiens); experiment: Inhibition of exogenously transfected human Gli1-mediated transcriptional activity in mouse C3H10T1/2 cells at 40 uM after 24 hrs by luciferase reporter gene assay; format: cell-based; conditions: C3H 10T1/2; method in brief: as §2
# [8] = system: DU-145; experiment: Cytotoxicity against human DU145 cells at 40 uM/well after 68 hrs by alamar blue assay; format: functional, cell-based; method in brief: as §1
# [9] = system: Raji; experiment: Cytotoxicity against human Raji cells at 40 uM/well after 68 hrs by alamar blue assay; format: functional, cell-based; method in brief: as §1
# [10] = system: MDA-MB-231; experiment: Cytotoxicity against human MDA-MB-231 cells at 40 uM/well after 68 hrs by alamar blue assay; format: functional, cell-based; method in brief: as §1
# [11] = molecular target: Zinc finger protein GLI2 (Homo sapiens, UniProt P10070); experiment: Inhibition of exogenously transfected human Gli2 delta-N-mediated transcriptional activity in mouse C3H10T1/2 cells after 24 hrs by luciferase reporter gene assay; format: cell-based; conditions: c3h 10t1/2
# Chain of Zinc finger protein GLI2 (P10070 whole entry, looked up): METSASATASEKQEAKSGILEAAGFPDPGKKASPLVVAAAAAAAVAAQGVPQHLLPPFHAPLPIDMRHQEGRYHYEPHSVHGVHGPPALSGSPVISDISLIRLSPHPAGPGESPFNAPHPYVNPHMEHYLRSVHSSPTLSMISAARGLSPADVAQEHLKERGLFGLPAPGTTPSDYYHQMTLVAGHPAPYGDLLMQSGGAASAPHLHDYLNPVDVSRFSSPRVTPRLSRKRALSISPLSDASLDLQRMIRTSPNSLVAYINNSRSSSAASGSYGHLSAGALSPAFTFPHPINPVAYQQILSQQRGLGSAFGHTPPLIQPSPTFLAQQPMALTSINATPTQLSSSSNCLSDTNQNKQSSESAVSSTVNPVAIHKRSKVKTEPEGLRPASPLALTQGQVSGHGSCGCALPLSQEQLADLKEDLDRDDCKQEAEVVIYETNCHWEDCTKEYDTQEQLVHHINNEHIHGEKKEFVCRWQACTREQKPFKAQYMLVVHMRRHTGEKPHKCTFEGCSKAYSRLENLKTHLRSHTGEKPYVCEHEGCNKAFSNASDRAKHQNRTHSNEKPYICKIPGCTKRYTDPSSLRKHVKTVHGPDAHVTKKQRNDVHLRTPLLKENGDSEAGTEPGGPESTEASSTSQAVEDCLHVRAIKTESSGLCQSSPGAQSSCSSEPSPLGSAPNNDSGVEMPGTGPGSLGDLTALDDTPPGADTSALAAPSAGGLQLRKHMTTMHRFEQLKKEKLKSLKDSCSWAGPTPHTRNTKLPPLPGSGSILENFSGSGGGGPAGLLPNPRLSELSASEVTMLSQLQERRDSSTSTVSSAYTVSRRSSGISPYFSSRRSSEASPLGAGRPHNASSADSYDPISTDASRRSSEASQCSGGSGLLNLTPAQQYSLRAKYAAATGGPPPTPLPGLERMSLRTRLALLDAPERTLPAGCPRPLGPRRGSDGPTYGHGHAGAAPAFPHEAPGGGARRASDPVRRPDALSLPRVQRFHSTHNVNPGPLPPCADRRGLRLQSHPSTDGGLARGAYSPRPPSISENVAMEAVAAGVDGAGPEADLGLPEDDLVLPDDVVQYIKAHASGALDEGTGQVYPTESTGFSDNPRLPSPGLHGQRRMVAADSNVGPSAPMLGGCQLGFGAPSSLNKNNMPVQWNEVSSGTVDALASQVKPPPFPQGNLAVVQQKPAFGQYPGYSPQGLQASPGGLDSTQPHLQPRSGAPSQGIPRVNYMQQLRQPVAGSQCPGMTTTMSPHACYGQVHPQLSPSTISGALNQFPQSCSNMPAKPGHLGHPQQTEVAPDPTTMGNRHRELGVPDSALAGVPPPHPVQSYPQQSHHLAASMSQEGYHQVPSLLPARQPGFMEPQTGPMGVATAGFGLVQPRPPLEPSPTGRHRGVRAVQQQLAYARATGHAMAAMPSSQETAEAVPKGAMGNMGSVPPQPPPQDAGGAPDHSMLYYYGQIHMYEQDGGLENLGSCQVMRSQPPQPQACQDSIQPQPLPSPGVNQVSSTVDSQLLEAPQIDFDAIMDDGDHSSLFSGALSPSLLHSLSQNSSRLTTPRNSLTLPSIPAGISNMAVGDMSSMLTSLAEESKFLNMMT
# Method in brief: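 C3H10T1/2 reporter assay run as for hGli1, but with an amino-terminal repressor-domain-deleted hGli2 (ΔNhGli2) in place of hGli1, plus GliLuc-BS and pRL-TK via Fugene6. Compound or DMSO was given for 24 h at 37 °C. Read-out was dual luciferase firefly/Renilla in triplicate, with dose-response curve fitting.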
# [12] = Stability in mouse C3H10T1/2 cells assessed as compound degradation at 40 uM after 24 hrs by LCMS analysis; format: ADME, cell-based; conditions: c3h 10t1/2, 24 h
# [13] = Cytotoxicity against mouse C3H10T1/2 cells; format: cell-based; conditions: c3h 10t1/2
SMILES,inhibition [3],inhibition [7],IC50 [11] [µM],Stability [12],Activity [1],Activity [2],Activity [4],Activity [5],Activity [6],Activity [8],Activity [9],Activity [10],Activity [13]
C[C@H](CNC(=O)c1ccc(O)cc1)c1cccc(C(=O)c2ccccc2)c1,Active,Active,,,Non-toxic,Active,Active,inactive,inactive,Active,Active,Active,
C[C@H](C(=O)Nc1ccc(O)cc1)c1cccc(C(=O)c2ccccc2)c1,Active,Active,,,Non-toxic,Active,Active,inactive,inactive,Active,Active,Active,
COc1ccccc1CCNC(=O)[C@@H](C)c1cccc(C(=O)c2ccccc2)c1,Active,Active,,,Non-toxic,Active,Active,inactive,inactive,Active,Active,Active,
COc1ccc(CCNC(=O)[C@@H](C)c2cccc(C(=O)c3ccccc3)c2)cc1O,Active,Active,,,Non-toxic,Active,Active,inactive,inactive,Active,Active,Active,
COc1ccc(C(=O)NC[C@@H](C)c2cccc(C(=O)c3ccccc3)c2)cc1,Active,Active,,,Non-toxic,Active,Active,inactive,inactive,Active,Active,Active,
C[C@H](C(=O)NCCc1ccccc1)c1cccc(C(=O)c2ccccc2)c1,Active,Active,,,Non-toxic,Active,Active,inactive,inactive,Active,Active,Active,
COc1cccc(CCNC(=O)[C@@H](C)c2cccc(C(=O)c3ccccc3)c2)c1,Active,Active,,,Non-toxic,Active,Active,inactive,inactive,Active,Active,Active,

# Second part, led by results:
inhibition [3],inhibition [7],IC50 [11] [µM],Stability [12],SMILES,Activity [1],Activity [2],Activity [4],Activity [5],Activity [6],Activity [8],Activity [9],Activity [10],Activity [13]
Active,Active,20.5,Stable,C[C@H](C(=O)N(CCc1ccc(O)cc1)CCc1ccc(O)cc1)c1cccc(C(=O)c2ccccc2)c1,Non-toxic,Active,Active,inactive,inactive,Active,Active,Active,
Active,Active,,,C[C@H](COC(=O)NCCc1ccc(O)cc1)c1cccc(C(=O)c2ccccc2)c1,Non-toxic,Active,Active,inactive,inactive,Active,Active,Active,
Active,Active,,,COCCN(CCc1ccc(O)cc1)C(=O)[C@@H](C)c1cccc(C(=O)c2ccccc2)c1,Non-toxic,Active,Active,inactive,inactive,Active,Active,Active,
inactive,inactive,,,COc1ccc(COC[C@@H](C)c2cccc(C(=O)c3ccccc3)c2)cc1,Non-toxic,Active,Active,inactive,inactive,Active,Active,Active,
Active,Active,,,O=C(Cc1c[nH]c2ccc(OCc3ccccc3)cc12)NCCc1ccc(O)cc1,Non-toxic,Active,Active,inactive,inactive,Active,Active,Active,Toxic
